Test results reported in ChEMBL document CHEMBL4038284, “Synthesis of novel quinoline-based 4,5-dihydro-1H-pyrazoles as potential anticancer, antifungal, antibacterial and antiprotozoal agents” (Eur J Med Chem, 2017).
In brackets after ≈: the same amount, converted by molar mass.

How the values were obtained:
[1] = test system: Klebsiella pneumoniae; experiment: Antibacterial activity against ESBL positive Klebsiella pneumoniae ATCC 700603 after 24 hrs by resazurin dye based microdilution assay; type: functional; details: Klebsiella pneumoniae, 700603, 24 h
How it was run: (§1)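 MIC taken as the lowest concentration giving visible inhibition and/or by resazurin (1 mg/mL). Gentamicin was the control. Run in duplicate, repeated at least three times.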

[2] = test system: Klebsiella pneumoniae; experiment: Antibacterial activity against carbapenemase positive Klebsiella pneumoniae BAA 1705 after 24 hrs by resazurin dye based microdilution assay; type: functional; details: BAA 1705, 24 h; how it was run: as §1
[3] = test system: Leishmania panamensis; experiment: Antileshmanial activity against EpiR/GFP fused Leishmania panamensis MHOM/CO/87/UA140 intracellular amastigotes infected in human […] cells after 72 hrs by flow cytometric method; type: functional, cell-based; details: MHOM/CO/87/UA140, 72 h
How it was run: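 PMA-treated U-937 cells (3 × 10^5 cells/mL) infected with stationary-phase GFP L. panamensis promastigotes (15:1), 3 h at 34 °C, then washed. After 24 h, compounds added at 50, 12.5, 3.125 and 0.78 µg/mL for 72 h at 37 °C. EC50 by Probit; triplicate, two experiments.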

[4] = test system: Candida albicans; experiment: Antifungal activity against Candida albicans ATCC 10231 incubated for 48 hrs under dark condition by broth microdilution method; type: functional; details: ATCC 10231, 48 h
How it was run: (§2)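 CLSI M27-A3 broth microdilution in RPMI-1640, DMSO ≤1%, compounds at 250-0.98 µg/mL final. Inoculum 1-5 × 10^3 CFU/mL. Incubated 48 h at 30 °C in a moist dark chamber, read at OD405. MIC80 and MIC50 taken from % inhibition dose-response curves (mean ± SEM, triplicate). Amphotericin B was the positive control.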

[5] = test system: Cryptococcus neoformans; experiment: Antifungal activity against Cryptococcus neoformans ATCC 32264 incubated for 48 hrs under dark condition by broth microdilution method; type: functional; details: ATCC 32264, 48 h; how it was run: as §2
[6] = test system: Candida albicans; experiment: Growth inhibition of Candida albicans ATCC 10231 at 250 ug/ml incubated for 48 hrs under dark condition by broth microdilution method relative to control; type: functional; details: ATCC 10231, 48 h, read-out: GI
How it was run: (§3)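 CLSI M27-A3 broth microdilution in RPMI-1640, DMSO ≤1%. Inoculum 1-5 × 10^3 CFU/mL. Incubated 48 h at 30 °C, dark. % inhibition = 100 − (OD405 test − sterility control)/(OD405 growth control − sterility control), with growth and sterility control wells. Triplicate.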

[7] = test system: Candida albicans; experiment: Growth inhibition of Candida albicans ATCC 10231 at 125 ug/ml incubated for 48 hrs under dark condition by broth microdilution method relative to control; type: functional; details: ATCC 10231, 48 h, read-out: GI; how it was run: as §3
[8] = test system: Candida albicans; experiment: Growth inhibition of Candida albicans ATCC 10231 at 62.5 ug/ml incubated for 48 hrs under dark condition by broth microdilution method relative to control; type: functional; details: ATCC 10231, 48 h, read-out: GI; how it was run: as §3
[9] = test system: Candida albicans; experiment: Growth inhibition of Candida albicans ATCC 10231 at 31.25 ug/ml incubated for 48 hrs under dark condition by broth microdilution method relative to control; type: functional; details: ATCC 10231, 48 h, read-out: GI; how it was run: as §3
[10] = test system: Candida albicans; experiment: Growth inhibition of Candida albicans ATCC 10231 at 15.62 ug/ml incubated for 48 hrs under dark condition by broth microdilution method relative to control; type: functional; details: ATCC 10231, 48 h, read-out: GI; how it was run: as §3
[11] = test system: Candida albicans; experiment: Growth inhibition of Candida albicans ATCC 10231 at 7.8 ug/ml incubated for 48 hrs under dark condition by broth microdilution method relative to control; type: functional; details: ATCC 10231, 48 h, read-out: GI; how it was run: as §3
[12] = test system: Candida albicans; experiment: Growth inhibition of Candida albicans ATCC 10231 at 3.4 ug/ml incubated for 48 hrs under dark condition by broth microdilution method relative to control; type: functional; details: ATCC 10231, 48 h, read-out: GI
[13] = test system: Cryptococcus neoformans; experiment: Growth inhibition of Cryptococcus neoformans ATCC 32264 at 250 ug/ml incubated for 48 hrs under dark condition by broth microdilution method relative to control; type: functional; details: ATCC 32264, 48 h, read-out: GI; how it was run: as §3
[14] = test system: Cryptococcus neoformans; experiment: Growth inhibition of Cryptococcus neoformans ATCC 32264 at 125 ug/ml incubated for 48 hrs under dark condition by broth microdilution method relative to control; type: functional; details: ATCC 32264, 48 h, read-out: GI; how it was run: as §3
[15] = test system: Cryptococcus neoformans; experiment: Growth inhibition of Cryptococcus neoformans ATCC 32264 at 62.5 ug/ml incubated for 48 hrs under dark condition by broth microdilution method relative to control; type: functional; details: ATCC 32264, 48 h, read-out: GI; how it was run: as §3
[16] = test system: Cryptococcus neoformans; experiment: Growth inhibition of Cryptococcus neoformans ATCC 32264 at 31.25 ug/ml incubated for 48 hrs under dark condition by broth microdilution method relative to control; type: functional; details: ATCC 32264, 48 h, read-out: GI; how it was run: as §3
[17] = test system: Cryptococcus neoformans; experiment: Growth inhibition of Cryptococcus neoformans ATCC 32264 at 15.62 ug/ml incubated for 48 hrs under dark condition by broth microdilution method relative to control; type: functional; details: ATCC 32264, 48 h, read-out: GI; how it was run: as §3
[18] = test system: Cryptococcus neoformans; experiment: Growth inhibition of Cryptococcus neoformans ATCC 32264 at 7.8 ug/ml incubated for 48 hrs under dark condition by broth microdilution method relative to control; type: functional; details: ATCC 32264, 48 h, read-out: GI; how it was run: as §3
[19] = test system: Cryptococcus neoformans; experiment: Growth inhibition of Cryptococcus neoformans ATCC 32264 at 3.4 ug/ml incubated for 48 hrs under dark condition by broth microdilution method relative to control; type: functional; details: ATCC 32264, 48 h, read-out: GI
[20] = test system: Staphylococcus aureus; experiment: Antibacterial activity against methicillin-sensitive Staphylococcus aureus ATCC 25923 after 24 hrs by resazurin dye based microdilution assay; type: functional; details: ATCC 25923, 24 h; how it was run: as §1
[21] = test system: Staphylococcus aureus; experiment: Antibacterial activity against methicillin-resistant Staphylococcus aureus ATCC 43300 after 24 hrs by resazurin dye based microdilution assay; type: functional; details: ATCC 43300, 24 h
How it was run: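 Broth microdilution in Mueller Hinton broth, inoculum 5 × 10^5 – 8 × 10^5. Compound stocks diluted in MHB with 5% DMSO and 0.1% Tween 80. Incubation 24 h at 35-37 °C. MIC is the lowest concentration with visible growth inhibition and/or by resazurin (1 mg/mL) read-out. Gentamicin as control. Run in duplicate, replicated at least three times.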

[22] = test system: Staphylococcus aureus; experiment: Antibacterial activity against vancomycin-intermediate Staphylococcus aureus after 24 hrs by resazurin dye based microdilution assay; type: functional; how it was run: as §1
[23] = test system: Escherichia coli; experiment: Antibacterial activity against Escherichia coli ATCC 25922 after 24 hrs by resazurin dye based microdilution assay; type: functional; details: ATCC 25922, 24 h; how it was run: as §1
[24] = test system: Pseudomonas aeruginosa; experiment: Antibacterial activity against Pseudomonas aeruginosa ATCC 27853 after 24 hrs by resazurin dye based microdilution assay; type: functional; details: ATCC 27853, 24 h; how it was run: as §1
[25] = test system: Neisseria gonorrhoeae; experiment: Antibacterial activity against beta lactamase positive Neisseria gonorrhoeae ATCC 31426 by oxidase test; type: functional
How it was run: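 Agar dilution MIC on GC agar with 1% isovitalex containing increasing compound concentrations. Plates inoculated with about 1×10^4 CFU (5 µL). MIC is the lowest concentration that inhibited growth, with growth confirmed by oxidase test. Run in duplicate, repeated at least three times.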

[26] = test system: Plasmodium falciparum; experiment: Antiplasmodial activity against chloroquine-sensitive Plasmodium falciparum 3D7 assessed as reduction in parasitic LDH activity after 48 hrs by Malstat reagent based […] method; type: functional; details: 3D7, 48 h
How it was run: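 Unsynchronized P. falciparum 3D7 at 0.5% parasitemia and 1% hematocrit in RPMI with 3% Albumax II. Exposed to 100, 25, 6.25 and 1.56 µg/mL for 48 h at 37 °C under 90% N2/5% CO2/5% O2. After three freeze-thaw cycles, LDH measured with Malstat and NBT/PES, 1 h in the dark, read at 650 nm. IC50 by Probit; triplicate, ≥2 experiments.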

[27] = test system: U-937; experiment: Cytotoxicity against human U937 cells after 72 hrs by MTT assay; type: cell-based; details: u-937, 72 h
How it was run: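 Exponentially growing U-937 at 1 × 10^5 cells/mL in RPMI-1640 with 10% FBS were exposed to 200, 50, 12.5 and 3.125 µg/mL for 72 h at 37 °C, 5% CO2. MTT for 3 h, stopped with isopropanol/SDS, formazan read at 570 nm, blank-corrected. LC50 by Probit from % viability against untreated cells. Triplicate, at least two independent experiments.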

[28] = test system: Trypanosoma cruzi; experiment: Antitrypanosomal activity against Trypanosoma cruzi Tulahuen intracellular amastigote harboring LacZ infected in human U937 cells after 72 hrs by CPRG/Nonidet reagent based spectrophotometric method; type: functional, cell-based; details: U-937, 72 h
How it was run: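 U-937 cells at 2.5 × 10^5 cells/mL in RPMI-1640 with 10% serum and 0.1 µg/mL PMA were infected with β-galactosidase-transfected Tulahuen epimastigotes at 5 parasites per cell. Infected cells were exposed to 50, 12.5, 3.125 and 0.78 µg/mL for 72 h. CPRG (100 uM) and 0.1% Nonidet P-40 were added for 3 h, read at 570 nm. EC50 by Probit. Triplicate, at least two experiments; benznidazole as reference.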

Clc1ccc(N2N=C(c3ccccc3)CC2c2cccc(Nc3ccnc4cc(Cl)ccc34)c2)cc1 (stereo not given)
MIC [1]: > 1000 µg/mL
MIC [2]: > 1000 µg/mL
EC50 [3]: 15.7 µg/mL (≈ 30.8 µM)
MIC50 [4]: ≥ 250 µg/mL
MIC80 [4]: ≥ 250 µg/mL
MIC50 [5]: 250 µg/mL (≈ 491 µM)
MIC80 [5]: ≥ 250 µg/mL
inhibition of growth at 250 µg/mL [6]: 26.9%
inhibition of growth at 125 µg/mL [7]: 18.9%
inhibition of growth at 62.5 µg/mL [8]: 10.9%
inhibition of growth at 31.25 µg/mL [9]: 10.5%
inhibition of growth at 15.62 µg/mL [10]: 8.78%
inhibition of growth at 7.8 µg/mL [11]: 4.82%
inhibition of growth at 3.4 µg/mL [12]: 2.71%
inhibition of growth at 250 µg/mL [13]: 61%
inhibition of growth at 125 µg/mL [14]: 46%
inhibition of growth at 62.5 µg/mL [15]: 13.8%
inhibition of growth at 31.25 µg/mL [16]: 5.92%
inhibition of growth at 15.62 µg/mL [17]: 0%
inhibition of growth at 7.8 µg/mL [18]: 0%
inhibition of growth at 3.4 µg/mL [19]: 0%
MIC [20]: > 1000 µg/mL
MIC [21]: > 1000 µg/mL
MIC [22]: > 1000 µg/mL
MIC [23]: > 1000 µg/mL
MIC [24]: > 1000 µg/mL
MIC [25]: > 1000 µg/mL
EC50 [26]: 10.3 µg/mL (≈ 20.1 µM)
LC50 [27]: > 200 µg/mL
EC50 [28]: 15.1 µg/mL (≈ 29.7 µM)
